Measurements as given in ChEMBL document CHEMBL5674882, “Benzolactam-related compounds promote apoptosis of HIV-infected human cells via protein kinase C-induced HIV latency reversal” (J Biol Chem, 2019).
Activity calls are given as the source filed them. The rule behind the calls is not given here.

Legend:
[1] = Toxicity in human PBMC assessed as reduction in cell viability after 5 days by WST8 assay; assay type: cell-based; settings: time 5 day
How it was run: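 PBMC from a healthy donor exposed to drug, with viability determined at day 5. CC50 is the concentration reducing viability by 50%.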

[2] = target: Protein kinase C (PKC) (Homo sapiens) (UniProt O94806+P41743+P17252+P05129+Q05655+P05771+Q05513+Q02156+P24723+Q15139+Q04759); assay: Synergistic activation of PKC in CD4+ T-cells purified from HIV-infected patient assessed as increase in transcription of HIV mRNA at 5 uM incubated for 24 hrs in presence of 1 uM JQ1 by qRT-PCR method; assay type: cell-based; settings: CD4+ T cell, filed as activator
How it was run: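 CD4+ T-cells purified from PBMC of patients on cART for at least 5 years with plasma viral load <20 copies/ml. Cells plated at 2.5 × 10^6 cells/ml and treated 24 h, alone or with 1 μm JQ1. Intracellular HIV RNA measured by qRT-PCR against a plasmid standard curve, normalised per ng input RNA, relative to untreated cells. Synergy assessed by Bliss independence model.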

[3] = Toxicity in human CD4+ T-cells assessed as elevation of supernatant cytokine concentrations of IFNgamma incubated for 24 hrs in presence of JQ1 by bead-based immunoassay; settings: cd4+ t cell
How it was run: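 Purified CD4+ T-cells from healthy donors treated 24 h with 1 μm drug, 1 μm JQ1, or the combination. IL-2, IL-5, IL-6, IL-13, TNFα and IFN-γ in supernatants measured by flow-cytometry bead-based Th1/Th2 immunoassay. Run in duplicate.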

[4] = test system: J-Lat 6.3 (Homo sapiens); assay: Induction of apoptosis in human J-Lat 6.3 cells at 1 uM incubated for 48 hrs after pre-incubated for 2 hrs with 20 uM caspase inhibitor Q-VD-Oph by propidium iodide/annexin-V staining based flow cytometry

Compound: CCCCCCCCCCc1ccc2c(c1)N(C)[C@@H](C(C)C)C(=O)N[C@H](CO)C2
- CC50 at 120 h [1]: 39.9 µM
- fold change (FC) [2]: 13.4
- Activity [3]: Non-Toxic
- Activity [4]: inactive
